ChEMBL document CHEMBL1152292, “Biarylpyrazolyl oxadiazole as potent, selective, orally bioavailable cannabinoid-1 receptor antagonists for the treatment of obesity” (J Med Chem, 2008)
pIC50: −log10 of the molar value.

Experiments:
Cannabinoid receptor 1 = Cannabinoid receptor 1 (Rattus norvegicus, UniProt P20272); experiment: Displacement of [3H]CP-55940 from CB1 receptor in Sprague-Dawley rat cerebellum by liquid scintillation spectrometry
Outline: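 Cerebella from male rats (200-300 g) homogenized in TME buffer (50 mM Tris-HCl, 1 mM EDTA, 3 mM MgCl2, pH 7.4), centrifuged 48000g 30 min at 4 °C. About 10 µg membrane incubated with radioligand and varied test concentrations in TME plus 0.5% fatty-acid-free BSA, 1 h at 30 °C. Filtered through PEI-soaked GF/B filters. […] IC50 by nonlinear regression, triplicates, three independent experiments.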

Cannabinoid receptor 2 = Cannabinoid receptor 2 (Homo sapiens, UniProt P34972); experiment: Displacement of [3H]WIN-55212-2 from human CB2 receptor expressed in CHOK1 cells by liquid scintillation spectrometry; assay type: cell-based, CHO-K1
Outline: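 Membranes from CHO K-1 cells transfected with human CB2, prepared as for cerebellum. About 10 µg membrane incubated with radioligand and varied test concentrations in TME buffer plus 0.5% fatty-acid-free BSA, 1 h at 30 °C. Filtered through PEI-soaked GF/B filters. Nonspecific binding defined with 1 µM WIN55,212-2. IC50 by nonlinear regression, triplicates, three independent experiments.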

[1] = Selectivity ratio of IC50 for human CB2 receptor to IC50 for Sprague-Dawley rat CB1 receptor
Outline: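 Ratio of CB2 IC50 to CB1 IC50. Both come from radioligand competition on membranes incubated 1 h at 30 °C in TME/0.5% BSA: rat cerebellar membranes for CB1, human CB2-transfected CHO K-1 membranes for CB2. IC50 by nonlinear regression from three independent triplicate experiments.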

Mus musculus = experiment: Reduction in body weight in diet-induced obese C57BL/6J mouse model at 10 mg/kg, po after 14 days; assay type: functional; design: scale not given: the % may be the effect or the level left
Outline: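 Male C57BL/6J DIO mice over 38 g, singly housed on a 12 h/12 h light/dark cycle with free access to food and water, habituated at least 7 days, tested during the light period. Compound dissolved fresh daily in deionized water with 10% DMSO, given orally at 10 mL/kg daily for 14 days. Vehicle controls n=5, treated groups n=6. Body weight recorded daily.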

Chain of Cannabinoid receptor 2 (P34972 whole entry): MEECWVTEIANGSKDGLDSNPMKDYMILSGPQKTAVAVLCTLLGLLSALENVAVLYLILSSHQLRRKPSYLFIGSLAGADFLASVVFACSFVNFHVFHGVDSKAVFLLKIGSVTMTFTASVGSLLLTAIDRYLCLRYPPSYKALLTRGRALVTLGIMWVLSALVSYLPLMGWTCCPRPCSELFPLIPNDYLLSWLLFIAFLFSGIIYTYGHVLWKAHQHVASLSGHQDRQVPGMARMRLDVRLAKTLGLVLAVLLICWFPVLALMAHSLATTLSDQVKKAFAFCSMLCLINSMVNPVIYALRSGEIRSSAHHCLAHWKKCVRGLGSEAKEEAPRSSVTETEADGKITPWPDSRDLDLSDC
Chain of Cannabinoid receptor 1 (P20272 whole entry): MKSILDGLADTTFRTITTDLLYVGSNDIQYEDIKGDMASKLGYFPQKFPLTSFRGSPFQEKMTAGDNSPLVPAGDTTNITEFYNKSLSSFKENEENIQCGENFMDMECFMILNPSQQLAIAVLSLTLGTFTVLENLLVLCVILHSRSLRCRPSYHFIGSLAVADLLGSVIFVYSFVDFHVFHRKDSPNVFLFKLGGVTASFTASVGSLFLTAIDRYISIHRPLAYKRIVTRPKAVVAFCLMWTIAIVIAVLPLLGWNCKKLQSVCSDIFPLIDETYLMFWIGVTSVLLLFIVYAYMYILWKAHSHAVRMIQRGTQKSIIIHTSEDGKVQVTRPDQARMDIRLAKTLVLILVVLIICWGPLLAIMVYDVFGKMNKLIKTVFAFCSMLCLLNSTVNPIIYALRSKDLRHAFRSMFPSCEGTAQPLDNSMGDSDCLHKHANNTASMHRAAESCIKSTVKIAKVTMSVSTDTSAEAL

Row | Structure (SMILES) | pIC50 (Cannabinoid receptor 1) | pIC50 (Cannabinoid receptor 2) | Ratio IC50 [1] | Activity (Mus musculus) [%]
1 | COC(=O)NC(C)c1c(-c2nnc(C(C)(C)C)o2)nn(-c2ccc(Cl)cc2Cl)c1-c1ccc(Cl)cc1 (configuration not stated) | 8.05 | < 5.00 | > 1110 | –
2 | Cc1c(-c2nnc(C(C)C)o2)nn(-c2ccc(Cl)cc2Cl)c1-c1ccc(Cl)cc1 | 7.60 | – | – | –
3 | Clc1ccc(-n2nc(-c3nnc(C4(c5ccccc5)CC4)o3)c(Cn3cncn3)c2-c2ccc(Br)cc2)c(Cl)c1 | 9.02 | 6.62 | 252 | –
4 | CCCc1c(-c2nnc(C(C)(C)C)o2)nn(-c2ccc(Cl)cc2Cl)c1-c1ccc(Cl)cc1 | 7.47 | < 5.00 | > 299 | –
5 | CC1(c2nnc(-c3nn(-c4ccc(Cl)cc4Cl)c(-c4ccc(Br)cc4)c3Cn3cncn3)o2)CC1 | 8.55 | 6.39 | 145 | –
6 | CC(C)(C)c1nnc(-c2nn(-c3ccc(Cl)cc3Cl)c(-c3ccc(Cl)cc3)c2Cn2cccn2)o1 | – | 6.01 | 48 | –
7 | Cc1c(-c2nnc(C(C)(C)c3ccccc3)o2)nn(-c2ccc(Cl)cc2Cl)c1-c1ccc(Cl)cc1 | 8.07 | – | – | –
8 | CC1(c2nnc(-c3nn(-c4ccc(Cl)cc4Cl)c(-c4ccc(Cl)cc4)c3Cn3cncn3)o2)CC1 | 8.70 | 6.02 | 482 | –
9 | CCC(C)c1nnc(-c2nn(-c3ccc(Cl)cc3Cl)c(-c3ccc(Cl)cc3)c2C)o1 (configuration not stated) | 7.98 | – | – | –
10 | Cc1ccc(C2(c3nnc(-c4nn(-c5ccc(Cl)cc5Cl)c(-c5ccc(Cl)cc5)c4Cn4cncn4)o3)CC2)cc1 | 8.96 | 5.91 | 1140 | –
11 | CCCCCc1nnc(-c2nn(-c3ccc(Cl)cc3Cl)c(-c3ccc(Cl)cc3)c2C)o1 | 7.14 | – | – | –
12 | Cc1c(-c2nnc(C3CCCCCC3)o2)nn(-c2ccc(Cl)cc2Cl)c1-c1ccc(Cl)cc1 | 7.58 | – | – | –
13 | CC(C)(C)c1nnc(-c2nn(-c3ccc(Cl)cc3Cl)c(-c3ccc(Cl)cc3)c2CC#N)o1 | – | 6.27 | 88 | –
14 | CC(=O)SCc1c(-c2nnc(C(C)(C)C)o2)nn(-c2ccc(Cl)cc2Cl)c1-c1ccc(Cl)cc1 | – | 5.83 | 71 | –
15 | CCCc1nnc(-c2nn(-c3ccc(Cl)cc3Cl)c(-c3ccc(Cl)cc3)c2C)o1 | 6.80 | – | – | –
16 | Cc1c(-c2nnc(C3CCCCC3)o2)nn(-c2ccc(Cl)cc2Cl)c1-c1ccc(Cl)cc1 | 7.92 | – | – | –
17 | Cc1c(-c2nnc(C3CCC3)o2)nn(-c2ccc(Cl)cc2Cl)c1-c1ccc(Cl)cc1 | 7.88 | – | – | –
18 | Clc1ccc(C2(c3nnc(-c4nn(-c5ccc(Cl)cc5Cl)c(-c5ccc(Br)cc5)c4Cn4cncn4)o3)CC2)cc1 | 9.24 | 5.98 | 1840 | –
19 | CC(C)(C)c1nnc(-c2nn(-c3ccc(Cl)cc3Cl)c(-c3ccc(Cl)cc3)c2C(C)(C)O)o1 | – | 5.78 | 74 | –
20 | CCCCc1nnc(-c2nn(-c3ccc(Cl)cc3Cl)c(-c3ccc(Cl)cc3)c2C)o1 | 7.46 | – | – | –

Row | Structure (SMILES) | pIC50 (Cannabinoid receptor 1) | pIC50 (Cannabinoid receptor 2) | Ratio IC50 [1] | Activity (Mus musculus) [%]
21 | Cc1c(-c2nnc(Cc3ccccc3)o2)nn(-c2ccc(Cl)cc2Cl)c1-c1ccc(Cl)cc1 | 7.72 | – | – | –
22 | Cc1c(-c2nnc(C(C)(C)C)o2)nn(-c2ccc(Cl)cc2Cl)c1-c1ccc(Cl)cc1 | 8.12 | 5.85 | 186 | –
23 | CC(C)(C)c1nnc(-c2nn(-c3ccc(Cl)cc3Cl)c(-c3ccc(Cl)cc3)c2CO)o1 | 7.84 | 5.74 | 124 | –
24 | C=C(C)c1c(-c2nnc(C(C)(C)C)o2)nn(-c2ccc(Cl)cc2Cl)c1-c1ccc(Cl)cc1 | – | 5.76 | 358 | –
25 | CCC(CC)c1nnc(-c2nn(-c3ccc(Cl)cc3Cl)c(-c3ccc(Cl)cc3)c2C)o1 | 7.50 | – | – | –
26 | CC(C)(C)c1nnc(-c2nn(-c3ccc(Cl)cc3Cl)c(-c3ccc(Cl)cc3)c2COc2ccccn2)o1 | – | 5.69 | 84 | –
27 | CC(C)(C)c1nnc(-c2nn(-c3ccc(Cl)cc3Cl)c(-c3ccc(Cl)cc3)c2Cn2ncnn2)o1 | 8.47 | 6.17 | 202 | –
28 | FC(F)(F)C1(c2nnc(-c3nn(-c4ccc(Cl)cc4Cl)c(-c4ccc(Br)cc4)c3Cn3cncn3)o2)CC1 | 9.03 | 6.02 | 1020 | 29.3
29 | COC(=O)NCc1c(-c2nnc(C(C)(C)C)o2)nn(-c2ccc(Cl)cc2Cl)c1-c1ccc(Cl)cc1 | – | 5.78 | 107 | –
30 | Cc1c(-c2nnc(Cc3ccccn3)o2)nn(-c2ccc(Cl)cc2Cl)c1-c1ccc(Cl)cc1 | 7.28 | – | – | –
31 | CCC(C)(C)c1nnc(-c2nn(-c3ccc(Cl)cc3Cl)c(-c3ccc(Cl)cc3)c2C)o1 | 7.98 | – | – | –
32 | Clc1ccc(-c2c(Cn3cncn3)c(-c3nnc(C4(c5ccc(Cl)cc5)CC4)o3)nn2-c2ccc(Cl)cc2Cl)cc1 | – | 5.83 | 670 | –
33 | COCc1c(-c2nnc(C(C)(C)C)o2)nn(-c2ccc(Cl)cc2Cl)c1-c1ccc(Cl)cc1 | – | 6.43 | 24 | –
34 | CC(=O)OCc1c(-c2nnc(C(C)(C)C)o2)nn(-c2ccc(Cl)cc2Cl)c1-c1ccc(Cl)cc1 | – | 5.89 | 58 | –
35 | CC(C)(C)c1nnc(-c2nn(-c3ccc(Cl)cc3Cl)c(-c3ccc(Cl)cc3)c2CF)o1 | – | 5.95 | 76 | –
36 | CCCCC(C)c1nnc(-c2nn(-c3ccc(Cl)cc3Cl)c(-c3ccc(Cl)cc3)c2C)o1 (configuration not stated) | 7.82 | – | – | –
37 | Cc1ccc(C2(c3nnc(-c4nn(-c5ccc(Cl)cc5Cl)c(-c5ccc(Br)cc5)c4Cn4cncn4)o3)CC2)cc1 | 8.87 | 6.24 | 432 | –
38 | CC(C)(C)c1nnc(-c2nn(-c3ccc(Cl)cc3Cl)c(-c3ccc(Br)cc3)c2Cn2cncn2)o1 | – | 6.29 | 187 | –
39 | Cc1c(-c2nnc(C(C)c3ccccc3)o2)nn(-c2ccc(Cl)cc2Cl)c1-c1ccc(Cl)cc1 (configuration not stated) | 7.96 | – | – | –
40 | CC(C)(C)c1nnc(-c2nn(-c3ccc(Cl)cc3Cl)c(-c3ccc(Cl)cc3)c2C2CC2)o1 | 7.52 | 5.48 | 110 | –

Row | Structure (SMILES) | pIC50 (Cannabinoid receptor 1) | pIC50 (Cannabinoid receptor 2) | Ratio IC50 [1] | Activity (Mus musculus) [%]
41 | CC(C)(C)c1nnc(-c2nn(-c3ccc(Cl)cc3Cl)c(-c3ccc(Cl)cc3)c2Cn2ccnc2)o1 | – | 6.42 | 20 | –
42 | Cc1c(-c2nnc(C3(C(F)(F)F)CC3)o2)nn(-c2ccc(Cl)cc2Cl)c1-c1ccc(Cl)cc1 | – | – | – | 22.8
43 | Cc1c(-c2nnc(-c3ccccc3)o2)nn(-c2ccc(Cl)cc2Cl)c1-c1ccc(Cl)cc1 | 6.55 | – | – | –
44 | CC(C)(C)c1nnc(-c2nn(-c3ccc(Cl)cc3Cl)c(-c3ccc(Cl)cc3)c2Cn2cnnn2)o1 | – | 6.13 | 96 | –
45 | CC(C)c1c(-c2nnc(C(C)(C)C)o2)nn(-c2ccc(Cl)cc2Cl)c1-c1ccc(Cl)cc1 | 7.74 | 5.55 | 157 | –
46 | C=Cc1c(-c2nnc(C(C)(C)C)o2)nn(-c2ccc(Cl)cc2Cl)c1-c1ccc(Cl)cc1 | – | 5.98 | 62 | –
47 | CC(C)(C)c1nnc(-c2nn(-c3ccc(Cl)cc3Cl)c(-c3ccc(Cl)cc3)c2COc2ccccc2)o1 | – | 5.23 | 204 | –
48 | CCc1c(-c2nnc(C(C)(C)C)o2)nn(-c2ccc(Cl)cc2Cl)c1-c1ccc(Cl)cc1 | 8.18 | 5.63 | 355 | –
49 | CCCCC(C)(C)c1nnc(-c2nn(-c3ccc(Cl)cc3Cl)c(-c3ccc(Cl)cc3)c2C)o1 | 7.83 | – | – | –
50 | Clc1ccc(-c2c(Cn3cncn3)c(-c3nnc(C4(c5ccccc5)CC4)o3)nn2-c2ccc(Cl)cc2Cl)cc1 | – | 5.95 | – | –
51 | CC(C)(C)c1nnc(-c2nn(-c3ccc(Cl)cc3Cl)c(-c3ccc(Cl)cc3)c2Cn2cncn2)o1 | – | 6.09 | 341 | –
52 | FC(F)(F)C1(c2nnc(-c3nn(-c4ccc(Cl)cc4Cl)c(-c4ccc(Cl)cc4)c3Cn3cncn3)o2)CC1 | 8.82 | 5.76 | 1160 | 29.5
53 | CC(F)c1c(-c2nnc(C(C)(C)C)o2)nn(-c2ccc(Cl)cc2Cl)c1-c1ccc(Cl)cc1 (configuration not stated) | – | 6.03 | 66 | –
54 | CC(C)(C)c1nnc(-c2nn(-c3ccc(Cl)cc3Cl)c(-c3ccc(Cl)cc3)c2Cn2ccnn2)o1 | – | 5.95 | 88 | –
55 | C[C@H](NC(=O)C(C)(C)Oc1ccc(C(F)(F)F)cn1)[C@@H](Cc1ccc(Cl)cc1)c1cccc(C#N)c1 [TARANABANT] | 9.07 | – | – | –
56 | CC(O)c1c(-c2nnc(C(C)(C)C)o2)nn(-c2ccc(Cl)cc2Cl)c1-c1ccc(Cl)cc1 (configuration not stated) | – | 5.72 | 187 | –
57 | CC(C)(C)c1nnc(-c2nn(-c3ccc(Cl)cc3Cl)c(-c3ccc(Cl)cc3)c2C(=O)O)o1 | < 5.00 | – | – | –
58 | Cc1c(-c2nnc(C(C)(C)c3ccc(Cl)cc3)o2)nn(-c2ccc(Cl)cc2Cl)c1-c1ccc(Cl)cc1 | 8.32 | – | – | –
